VIM-2 inhibitor – inhibitors of Pseudomonas aeruginosa VIM-2 metallo-beta-lactamase | purified VIM-2, nitrocefin hydrolysis, epi-absorbance fluorescence | 290,000 compounds, 0.89% hits | inhibition, % at 5.6 µM;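 active = inhibition above the mean of all tested compounds plus 3 SD, cutoff set per screening run, cut at about 7.5% in these data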;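 also: red hydrolysis product quenches plate fluorescence so inhibitors raise well fluorescence; 0% = enzyme with DMSO and 100% = DMSO without enzyme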
IMP-1 inh – blocks Pseudomonas aeruginosa IMP-1 metallo-beta-lactamase. purified IMP-1, nitrocefin hydrolysis, epi-absorbance fluorescence. inhibition, % at 5.6 µM. 290,000 compounds, 0.45% hits;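 active = inhibition above the mean plus 3 SD of all compounds in the same screening run, cut at about 4.5% in these data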;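 also: 0% = IMP-1 with DMSO and 100% = DMSO wells lacking enzyme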
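System: purified recombinant IMP-1 beta-lactamase. Medium: Zinc- and detergent-supplemented HEPES buffer, pH 7.1. Compound: one 5.6 µM dose […]. Schedule: 15 min preincubation plus 25 min reaction at 25 °C. Technique: Epi-absorbance fluorescence, 480 nm excitation, 530 nm emission.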
HCV core dimer – blocks dimerization of HCV core protein; TR-FRET GST/Flag-core106 dimerization, 1536-well; inhibition, % at 5 µM; 300,000 compounds, 0.33% hits;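 active = inhibition above the mean of all tested compounds plus 3 SD, set per screening campaign, cut at about 45% in these data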
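System: GST/Flag-tagged HCV core106 proteins. Incubation: compound-protein-antibody incubation 4 h at 22.5 °C. Technique: HTRF with 340 nm excitation, 617/671 nm emission. Medium: KF-containing HEPES buffer, pH 7.45, DTT, CHAPS, BSA. Read-out: inhibition (%) from 671 over 617 nm ratio. Also added: Eu(K)-anti-GST 90 ng/mL plus XL665-anti-Flag 1 µg/mL.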
NadD block – inhibitors of Staphylococcus aureus NadD | purified NadD enzyme, colorimetric absorbance read-out | inhibition, % at 20 µM | 360,000 compounds, 0.78% hits | AID 602399; in the data active = inhibition above about 26%
* hit, by the source's call; i = inactive; · = no result shown; ! = a repeat was not active. Hits are enriched below; roughly 1.9% of the tested compounds scored in any of these assays.

SMILES	VIM-2 inhibitor	IMP-1 inh	HCV core dimer	NadD block
CCN(CC)CCOc1nc(C)nc2c1oc1ccccc12	8.6*	-3	1	-6
COCCN(C(=O)c1snc(C(N)=O)c1N)C(C(=O)NC1CCCCC1)c1ccc(OC)c(OC)c1 (stereo not drawn)	-2	-2	-6	3
CC(/C=C1\SC(=S)N(CCC(=O)Nc2ccccc2O)C1=O)=C\c1ccccc1	-1	0	7	34*
COc1ccc(S(=O)(=O)N2CCOC2CNC(=O)C(=O)NCCCN2CCOCC2)cc1C (stereo not drawn)	-1	-1	-6	3
O=C(C[n+]1ccccc1)N/N=C/c1cc(Br)cc(Br)c1O	2	-1	-6	-10
COc1cc2c(C#N)c(N3CCOCC3)nc(N)c2c(N)n1	0	-6	-3	8
CCCNC(=O)c1ccc(N2CCC3(CC2)CC(c2ccccc2)=NO3)c(N)c1	3	2	5	-9
Cc1cc(Nc2ccc(Br)c(C)c2)n2nc(C)nc2n1	10*	-4	-2	-1
Cc1cccc2sc(NC(=O)c3cccc(S(=O)(=O)N4CCc5ccccc54)c3)nc12	1	-1	-7	13
CCCOc1ccc(C(=O)N2CCN(Cc3ccc4c(c3)OCO4)CC2)cc1	-2	-2	2	-7
COc1cc(CNCc2ccncc2)cc(OC)c1OC	1	6.1*	2	5
O=C(CSc1nnc(NC(=O)c2ccc3c(c2)OCO3)s1)NCc1ccco1	1	-4	4	0
COc1ccc(C(=O)c2coc3c2C(=O)C(=O)c2ccccc2-3)cc1	5	12*	-1	-1
Cc1ccc(N=Nc2c(N)[nH]n3c(=O)cc(-c4ccccc4)nc23)cc1	-2	-3	4	55*
COc1ccc2c(Cl)c(C(=O)N/N=C3\CCCC(=O)C3)sc2c1	3	0	2	12
Cc1nc(SCc2ccccc2C#N)n[nH]1	1	4.9*	0	-1
Clc1cccc(Nc2c3c(nc4ncnn24)CCC3)c1	4	-3	3	2
Cc1cc(/C=N/NC(=O)Cn2c3ccccc3c(=O)c3ccccc32)c(C)n1-c1ccccc1	2	-3	62*	45*
O=C(OCC(=O)N1CCOCC1)c1ccc(Br)cc1	-6	-2	-4	-4
O=C(O)c1ccccc1-c1c2cc(I)c(=O)c(I)c-2oc2c(I)c(O)c(I)cc12	·	·	i	28*!
CCCc1cc(=O)oc2cc(C)cc(OCC(=O)NC3CCN(Cc4ccccc4)CC3)c12	4	-3	6	-5
CSCC[C@H](NC(=O)C1CCN(S(=O)(=O)c2ccc(C)cc2)CC1)C(=O)NCC1CCCO1 (stereo partly drawn)	-3	0	-4	4
CC(C(=O)O)N1C(=O)C2C3CC(C2C1=O)C1C(c2ccccc2)c2sc(=O)[nH]c2SC31 (stereo not drawn)	1	6.5*	-13	4
Cc1nn(-c2ccccc2)c(Cl)c1/C=N/NC(=O)c1[nH]ncc1Br	-5	-3	-8	-2
O=C(Nc1cccc([N+](=O)[O-])c1)c1cccc(C(=O)Nc2cccc([N+](=O)[O-])c2)c1	-1	8.7*	11	23
SMILES	VIM-2 inhibitor	IMP-1 inh	HCV core dimer	NadD block
CS(=O)(=O)c1ccc(-c2csc(C(O)c3cccc(Cl)c3)n2)cc1 (stereo not drawn)	·	·	·	-7
COc1ccc(/C=C2\Sc3ccc(C(=O)NCc4cccnc4)cc3N(C)C2=O)cc1OC	11*	-3	0	3
COc1ccc(Cc2c(-c3ccccc3)nc3ccc(Cl)cn23)c(C)c1	·	·	·	8
COc1ccc(NC(=O)Cc2cccs2)c(OC)c1	-1	-2	4	-1
COc1cccc(N2CC(C(=O)Nc3nnc(SCCN4CCOCC4)s3)CC2=O)c1 (stereo not drawn)	-2	-1	18	4
CSc1nnc(-c2cc[n+](C)cc2)n1CCO	-4	4.9*	-1	10
O=C(CN(Cc1cccs1)C(=O)CN1C(=O)COc2ccccc21)NCc1ccco1	0	5.4*	7	-8
CC(=O)C[C@H](O)CC(=O)[C@H]1OC(=O)CCCCCCCCc2ccccc21	·	·	·	3
Cc1ccc(S(=O)(=O)NC(=O)c2ccc(-c3ccc(C)c4ccccc34)o2)cc1	-4	4.7*	24	6
O=C(NNC(=O)c1ccccc1F)c1cccc(-n2cccc2)c1	·	·	53*	6
CCc1c(O)nc(SCC(=O)Nc2nc3ccccc3s2)n(C2CCCCC2)c1=O	-3	-3	1	9
NC(=O)c1ccccc1N/C=C/C(=O)c1ccc(Cl)cc1Cl	8.0*	-3	·	-1
CCCSc1nc(C)c(-c2csc(C(C#N)=C3CCCC3)n2)cc1C#N	-1	0	61*	22
CN(C)/C=C1\SC(=S)N(N2C(=O)C3C4C=CC(C4)C3C2=O)C1=O (stereo not drawn)	12*	-3	2	7
CN1CCN(C2=Nc3c(Cl)cc(Cl)c4cccc2c34)CC1	7.7*	0	-10	-2
O=C(c1cccnc1)C1CCCN(Cc2nc(Cc3ccccc3)no2)C1 (stereo not drawn)	1	-1	4	-1
COC(=O)[C@]12CCCCC=C1N(Cc1ccccc1)C(=O)[C@H](CC(=O)NCCCN1CCCC1=O)C2	·	·	·	-2
CCC(C(=O)O)N1C(=O)/C(=C/C(C)=C/c2ccccc2)SC1=S (stereo not drawn)	8.2*	1	14	-2
O=C(O)CCC1c2cc3c4cc2OC2Oc5cc6c(cc51)C(CCC(=O)O)c1cc5c7cc1OC(O6)c1cc6cc(c1)Oc1cc(cc(C(=O)O)c1)Oc1cc8cc(c1)C(Oc1cc(c(cc1C5CCC(=O)O)C3CCC(=O)O)OC(O4)c1cc(cc(c1)Oc1cc(cc(C(=O)O)c1)O8)Oc1cc(cc(C(=O)O)c1)Oc1cc(cc2c1)Oc1cc(cc(C(=O)O)c1)O6)O7 (stereo not drawn)	·	·	61*	·
COc1ccc(S(=O)(=O)Cc2ccc(C(=O)NC3CCCCC3)o2)cc1	-1	-3	-7	-7
COc1c(/C=N/Nc2ccc([N+](=O)[O-])cc2[N+](=O)[O-])c(C)nn1-c1ccccc1	-3	0	1	15
CCCN1CCN(CCCNC(=O)c2ccc3c(Cl)c4c(nc3c2)CCCC4)CC1	8.4*	-3	-13	-10
Cc1ncc([N+](=O)[O-])n1CCOC(=O)c1cc(Cl)cc(Cl)c1N	9.4*	-2	25	4
Cc1ccc(C)c(CN2C(=O)C3CCCN3c3ccc(S(=O)(=O)N4CCOCC4)cc32)c1 (stereo not drawn)	1	-1	51*	·
COc1ccc(C(=O)Nc2nnc(CC(=O)N/N=C/c3ccc(O)cc3O)s2)cc1	3	2	-27	34*
SMILES	VIM-2 inhibitor	IMP-1 inh	HCV core dimer	NadD block
CCOC(=O)Cn1c(=NC(=O)C2COc3ccccc3O2)sc2cc(S(N)(=O)=O)ccc21 (stereo not drawn)	0	0	19	3
O=C1c2cccnc2-c2ncccc21	0	-3	0	-7
COC(=O)[C@@]1(Cc2ccc(F)cc2)[C@H]2c3cc(C(=O)N4CCCC4)n(Cc4ccc(C)o4)c3C[C@H]2CN1C(=O)c1ccccc1	·	·	·	2
CCc1ccc(/C=N/NC(=O)c2cc(-c3ccccc3OC)nc3ccccc23)s1	-5	-5	56*	28
CCc1c(O)cc(=O)n(-c2ccccc2)c1-c1ccccc1	-1	-2	55*	10
CNS(=O)(=O)c1ccc(CNC[C@H]2O[C@@H](n3cnc(C(N)=O)n3)[C@H](O)[C@@H]2O)cc1	·	·	·	1
